Sampled rows, rich in hits. Any-hit rate of the full collection: about 3.3%.
DENV2 CPE – DENV2-induced cell death inhibition; DENV2-infected cells, cytopathic effect rescue, plate reader; CPE inhibition, % at 9.99 µM; actives 1.7% (n = 350,000); in the data active means CPE inhibition above about 20%, passing the limit was not always enough; tested in BHK-21 cells;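 further: 0% = median of neutral control wells and 100% = median of positive control wells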
FGF22 binding – FGF22 (human) thermal shift binding. Q9HCT0. recombinant FGF22 thermal shift, SYPRO orange fluorescence; percent of sucrose octasulfate shift, DMSO zero. activity (Tm shift, normalised), % at 9.99 µM. actives 1.5% (n = 340,000). AID 651658;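 active means mean Tm shift, scaled 0 neutral to 100 positive control, at about 1.3% or above, every replicate too, limit read from the data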
Xi reactivation – reactivates the inactive X chromosome in mouse fibroblasts; XiGFP mouse fibroblasts, % GFP-positive cells imaging, 3 d; cells co-treated with 5-aza-dC sensitizer; scaled so ellipticine positive control = 100%; activation, % at 7.58 µM; actives 0.055% (n = 360,000);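 active means mean normalized replicate activation at least 10% and every replicate at or above 10%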;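 further: 0% = median of on-plate neutral control wells and 100% = ellipticine 6 µM median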
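assay system = SV40-immortalized XiGFP fibroblast cells, line 68-5-11 | buffer or medium = DMEM plus 5-aza-dC sensitizer | doses = single-point pinned compound dosing | times = 3-day compound exposure, then 15 min fixation at room temperature | benchmarks = positive control ellipticine, 6 µM final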
E-selectin induc – induces E-selectin expression in human endothelial cells; AID 686992; actives 0.37% (n = 260,000); activation, % at 7.58 µM; P16581; HUVEC E-selectin immunofluorescence imaging; normalized: neutral wells 0, TNF-alpha wells 100;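 active means mean E-selectin-positive cell signal at least 10% of the positive control, reached in at least 60% of replicates, without over 20% cell loss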
Target sequence (P16581 whole entry, looked up): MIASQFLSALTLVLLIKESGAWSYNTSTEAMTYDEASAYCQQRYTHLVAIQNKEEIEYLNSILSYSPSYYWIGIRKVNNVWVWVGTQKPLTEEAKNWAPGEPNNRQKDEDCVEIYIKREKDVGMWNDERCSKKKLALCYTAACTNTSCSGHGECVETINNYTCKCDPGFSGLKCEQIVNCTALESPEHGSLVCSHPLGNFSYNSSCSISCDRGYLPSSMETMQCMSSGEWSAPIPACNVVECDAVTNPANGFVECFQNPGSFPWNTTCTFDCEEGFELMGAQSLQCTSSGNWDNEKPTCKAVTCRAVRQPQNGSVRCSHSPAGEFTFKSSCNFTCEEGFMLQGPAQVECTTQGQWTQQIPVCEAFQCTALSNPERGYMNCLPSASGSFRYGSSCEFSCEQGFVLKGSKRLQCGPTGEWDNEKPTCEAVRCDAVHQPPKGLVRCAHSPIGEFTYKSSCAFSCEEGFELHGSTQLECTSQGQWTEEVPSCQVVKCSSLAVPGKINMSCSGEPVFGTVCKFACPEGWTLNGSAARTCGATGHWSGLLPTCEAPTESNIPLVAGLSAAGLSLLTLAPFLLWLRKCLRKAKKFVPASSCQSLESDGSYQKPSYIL
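Assay system: HUVEC, human umbilical vein endothelial cells / Amount: 3,000 HUVEC/well / Controls: TNF-alpha positive control, DMSO neutral control / Compound dosing: single concentration / Medium: EGM-2 over gelatin coat / Evaluation: percent E-selectin-positive cells / Signal: immunofluorescence imaging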
C2C12 statin – suppression of simvastatin myotoxicity; actives 0.78% (n = 330,000); rescue of ATP level, % at 7.49 µM; AID 602340; C2C12 myotubes + simvastatin, ATP luminescence, 48 h; scaled: DMSO 0, geranylgeraniol control 100;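 active means mean ATP rescue above about 67%, or every replicate alone reaching that limit, limit read from the data, passing the limit was not always enough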;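 further: myotubes were challenged with 10 µM simvastatin during compound exposure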
PglD DTNB – PglD (C. jejuni) enzyme inhibition; purified PglD enzyme, DTNB colorimetric CoA detection; inhibition, % at 12.5 µM; actives 0.098% (n = 360,000); in the data active means inhibition above about 16%, passing the limit was not always enough
Active calls of the source: *; · = no result given; ! = not active in a repeat.

SMILES	DENV2 CPE	FGF22 binding	Xi reactivation	E-selectin induc	C2C12 statin	PglD DTNB
CO[C@@H]1CN(C)C(=O)c2ccc(NC(=O)c3cccc(F)c3)cc2OC[C@@H](C)N(CC2CC2)C[C@@H]1C	0	0	0	0	-14	-4
CN(C)c1ccc2c(c1)[C@@H]1C[C@H](CC(=O)NCc3cccc(F)c3)O[C@H](CO)[C@@H]1O2	5	-1	0	0	2	4
O=C(c1cc(-c2ccccc2)n[nH]1)N1CCN(S(=O)(=O)c2ccccc2)CC1	43*	0	0	0	5	0
O=C1[C@@H](Oc2ccccc2)[C@@H](c2ccncc2)N1c1ccncc1	28*	0	0	·	9	-5
Cc1cccnc1	21*	0	·	·	-9	3
CCOc1ccc(C(=O)NCC(=O)N2CCCCCCC2)cc1	22*	0	0	·	1	3
CNS(=O)(=O)c1cc(C(=O)O)ccc1OC	5	43*	0	·	·	·
O=S(=O)(c1ccccc1)N1C[C@H]2[C@@H](c3ccccc31)[C@@H](CO)N2Cc1ccccc1	27*	-1	0	0	16	0
O=C(CSc1ncnc2sc(-c3ccccc3)cc12)NC1CCS(=O)(=O)C1 (stereo not given)	7	43*	0	0	·	·
Cc1ccc(-c2cnc3c(c2)C(=O)N([C@H](C)CO)C[C@@H](C)[C@@H](CN(C)C(=O)Cc2ccncc2)O3)cc1	1	0	0	1	-1	0
C[C@H]1CN([C@@H](C)CO)C(=O)Cc2cc(NC(=O)Nc3cccc4ccccc34)ccc2O[C@H]1CN(C)S(=O)(=O)c1ccc(Cl)cc1	-4	0	0	1	45	1
CCS(=O)(=O)N1CCCCN2[C@H](CO)[C@H](c3ccc(-c4ccc(C(=O)N(C)C)cc4)cc3)[C@H]2C1	·	0	0	0	6	2
O=C(CSc1nc(=O)n2ccccc2n1)N1CCCc2ccccc21	68*	0	0	32*	-3	3
CCC(=O)N1[C@H](CO)[C@@H](c2ccc(-c3cccc(F)c3)cc2)[C@@H]1CN(C)C(C)=O	34*	1	0	0	4	-6
O=C(CCSc1ccccc1)N1CCOCC1	·	·	·	·	-6	9
C/C=C/c1ccc2c(c1)O[C@H](CN(C)C(=O)Nc1ccc(C(F)(F)F)cc1)[C@H](C)CN([C@H](C)CO)S2(=O)=O	-7	1.8*	-1	0	-24	0
COc1ccc(S(=O)(=O)N(C)C[C@@H]2OCCCC[C@H](C)Oc3ccc(NC(=O)CCCN(C)C)cc3C(=O)N([C@H](C)CO)C[C@@H]2C)cc1	8	0	0	0	·	-1
CC(C)CCNC(=O)c1onc(CSc2ccc(F)c(F)c2)c1C(=O)NCCC(C)C	18	0	0	0	12	4
COc1ccc(NC(=O)CCCN2C(=O)CCC2=O)cc1Cl	·	·	·	·	7	13
CNC[C@@H]1Oc2c(NC(=O)c3cc(C)nn3C)cccc2C(=O)N([C@H](C)CO)C[C@H]1C	0	0	-1	·	-6	-2

Screening results: PubChem, Broad Institute
